Experimental data of several laboratories.
Each line is one published result; the experiments were not run side by side.
BTK: Tyrosine-protein kinase BTK (BTK, Homo sapiens, UniProt Q06187)

SMILES	target	assay	conditions	endpoint	value
COc1ccc2oc(-c3ccc4nc(N)oc4c3)c/c(=N\c3ccccc3NC(=O)CCN)c2c1	Casein kinase II subunit alpha (CSNK2A1, Homo sapiens, UniProt P68400)	binding	1 µM	remaining binding	106%
C#Cc1cnc(Nc2ccnc(CO)c2)nc1Nc1ccccc1S(C)(=O)=NC#N (centres unmarked)	Atypical kinase COQ8A, mitochondrial (COQ8A, Homo sapiens, UniProt Q8NI60)	cell-free assay	1 µM	remaining signal	97%
C#Cc1cc(-c2cc(Nc3nc(N[C@@H](C)c4ccc(F)cn4)ncc3Cl)n[nH]2)ccc1C=O	Mitogen-activated protein kinase 12 (MAPK12, Homo sapiens, UniProt P53778)	enzyme activity, inhibitor	0.2 µM	inhibition	1.88%
N#Cc1ccc(NC(=O)Nc2ccccc2)cc1	Mast/stem cell growth factor receptor Kit (KIT, Homo sapiens, UniProt P10721, D816V)	cell-free assay, competition with immobilised ligand	25 µM	remaining binding	89%
[2H]c1cc(C)c(NC(=O)c2cnc(Nc3cc(N4CC[C@H](O)C4)nc(C)n3)s2)c(Cl)c1	BTK	enzyme activity, inhibitor, mobility shift	1 nM	inhibition	72%
Cc1cc(-c2ccnc3[nH]cc(F)c23)cc(F)c1[C@@]1(O)[C@H](C)CN(C(=O)CN)C[C@@H]1C	RAC-beta serine/threonine-protein kinase (AKT2, Homo sapiens, UniProt P31751)	enzyme activity, inhibitor	15 nM	remaining activity	94.5%
C[C@H](NC(=O)C(=O)Nc1ccccc1C(C)(C)C)C(=O)N[C@@H](CC(=O)O)C(=O)COc1c(F)c(F)cc(F)c1F	Caspase-8 (CASP8, Homo sapiens, UniProt Q14790)	enzyme activity, inhibitor	–	kinact/KI	2.74e+06 M⁻¹ s⁻¹
Cc1nc(Nc2ncc(C(=O)Nc3c(C)cccc3Cl)s2)cc(N2CCCCC2)n1	BTK	enzyme activity, inhibitor, mobility shift	1 nM	inhibition	56%
C1=C/COCc2cc(ccc2OCCN2CCCC2)Nc2nccc(n2)-c2cccc(c2)COC/1	Myosin light chain kinase, smooth muscle (MYLK, Homo sapiens, UniProt Q15746)	binding	0.1 µM	remaining binding	83%
Cc1nc(Nc2ncc(C(=O)Nc3c(C)cccc3Cl)s2)cc(N2CC[C@H](O)C2)n1	BTK	enzyme activity, inhibitor, mobility shift	1 nM	inhibition	72%
CCCCC(=O)Nc1ccc(-c2ccc3ncn(CCC)c(=O)c3c2)cn1	Mast/stem cell growth factor receptor Kit (KIT, Homo sapiens, UniProt P10721, T670I/V559D)	binding, competition with immobilised ligand	0.5 µM	remaining binding	79%
[2H]c1cc(C)c(NC(=O)c2cnc(Nc3cc(N4CCCCC4)nc(C)n3)s2)c(Cl)c1	BTK	enzyme activity, inhibitor, mobility shift	100 pM	inhibition	> 50%
CN(C)CCOC(=O)COc1ccc(Cl)cc1	D(4) dopamine receptor (DRD4, Homo sapiens, UniProt P21917)	ligand displacement, radioligand	1 µM, cell membranes	inhibition	-12.4%
Cc1cc(O)c(-c2ccc([C@@H](C)CN(C)C)cc2)c2c1[nH]c(=O)c1sccc12	Ribosomal protein S6 kinase alpha-5, N-terminal kinase domain (RPS6KA5, Homo sapiens, UniProt O75582)	enzyme activity, inhibitor	0.1 µM	inhibition	3.82%
